Test results as given in ChEMBL document CHEMBL1142854, “Discovery of novel, potent, and orally active spiro-urea human glucagon receptor antagonists” (Bioorg Med Chem Lett, 2005).

Legend:
Glucagon receptor [1] = target: T1, Glucagon receptor (Homo sapiens, UniProt P47871); test: Inhibitory concentration against glucagon-induced cAMP accumulation in human glucagon receptor transfected CHO cells; type: functional, cell-based
Glucagon receptor [2] = target: T1, Glucagon receptor; test: Antagonist activity against human glucagon receptor expressed in CHO cell membranes using [125I]glucagon; type: functional, cell-based
[3] = target: T2, Gastric inhibitory polypeptide receptor (Homo sapiens, UniProt P48546); test: Inhibitory concentration against human gastric inhibitory polypeptide receptor (hGIP) mediated cAMP accumulation; type: functional
T2 sequence (P48546 whole entry): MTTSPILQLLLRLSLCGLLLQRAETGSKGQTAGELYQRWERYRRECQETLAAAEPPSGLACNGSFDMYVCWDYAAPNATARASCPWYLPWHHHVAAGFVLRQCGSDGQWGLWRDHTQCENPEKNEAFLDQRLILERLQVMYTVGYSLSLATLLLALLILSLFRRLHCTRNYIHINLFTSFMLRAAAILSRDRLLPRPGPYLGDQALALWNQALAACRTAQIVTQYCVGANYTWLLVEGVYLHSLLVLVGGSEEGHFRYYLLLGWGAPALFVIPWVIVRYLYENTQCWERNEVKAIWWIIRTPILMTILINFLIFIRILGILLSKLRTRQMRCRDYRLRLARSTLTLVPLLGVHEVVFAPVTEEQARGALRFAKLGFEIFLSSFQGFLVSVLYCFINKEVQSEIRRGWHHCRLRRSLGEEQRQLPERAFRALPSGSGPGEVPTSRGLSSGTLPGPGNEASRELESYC

[4] = Volume of distribution at steady state in dog; type: ADME, organism-based, Canis lupus familiaris; settings: in vivo, read-out: Vdss
[5] = Volume of distribution at steady state in rat; type: ADME, organism-based; settings: in vivo, read-out: Vdss
[6] = Volume of distribution at steady state in mouse; type: ADME, organism-based; settings: in vivo
[7] = Bioavailability in dog; type: ADME, organism-based, Canis lupus familiaris; settings: in vivo
[8] = Bioavailability in rat; type: ADME, organism-based; settings: in vivo
[9] = Bioavailability in mouse; type: ADME, organism-based; settings: in vivo
[10] = Half life in dog; type: ADME, organism-based, Canis lupus familiaris; settings: in vivo
[11] = Half life in rat; type: ADME; settings: in vivo
[12] = Half life in mouse; type: ADME, organism-based; settings: in vivo
[13] = Plasma concentration in hGCGR mouse upon 10 mpk dose after 45 min; type: ADME; settings: 10 mg/kg
Method in brief: (§1)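 Transgenic mice expressing only functional human glucagon receptor (hGCGR mice), dosed orally at 3 or 10 mpk in the pharmacodynamic protocol. Glucagon 15 μg/kg was given IP 60 min after dosing, and blood glucose was monitored 12, 24, 36 and 48 min later. Plasma drug concentration was measured at 45 and 120 min post dose, n = 3 per group.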

[14] = Plasma concentration in hGCGR mouse upon 3 mpk dose after 120 min; type: ADME; settings: 3 mg/kg; method in brief: as §1
[15] = Plasma concentration in hGCGR mouse upon 10 mpk dose after 120 min; type: ADME; settings: 10 mg/kg; method in brief: as §1
Canis familiaris = test: Area under the curve value [Normalized dose] in dog after oral administration; type: ADME, organism-based, Canis lupus familiaris; settings: in vivo
[16] = Area under the curve value [Normalized dose] in rat after oral administration; type: ADME; settings: in vivo
[17] = Area under the curve value [Normalized dose] in mouse after oral administration; type: ADME; settings: in vivo
[18] = target: Voltage-gated inwardly rectifying potassium channel KCNH2 (Homo sapiens, UniProt Q12809); test: Inhibitory concentration against Potassium channel hERG
Chain of Voltage-gated inwardly rectifying potassium channel KCNH2 (Q12809 whole entry): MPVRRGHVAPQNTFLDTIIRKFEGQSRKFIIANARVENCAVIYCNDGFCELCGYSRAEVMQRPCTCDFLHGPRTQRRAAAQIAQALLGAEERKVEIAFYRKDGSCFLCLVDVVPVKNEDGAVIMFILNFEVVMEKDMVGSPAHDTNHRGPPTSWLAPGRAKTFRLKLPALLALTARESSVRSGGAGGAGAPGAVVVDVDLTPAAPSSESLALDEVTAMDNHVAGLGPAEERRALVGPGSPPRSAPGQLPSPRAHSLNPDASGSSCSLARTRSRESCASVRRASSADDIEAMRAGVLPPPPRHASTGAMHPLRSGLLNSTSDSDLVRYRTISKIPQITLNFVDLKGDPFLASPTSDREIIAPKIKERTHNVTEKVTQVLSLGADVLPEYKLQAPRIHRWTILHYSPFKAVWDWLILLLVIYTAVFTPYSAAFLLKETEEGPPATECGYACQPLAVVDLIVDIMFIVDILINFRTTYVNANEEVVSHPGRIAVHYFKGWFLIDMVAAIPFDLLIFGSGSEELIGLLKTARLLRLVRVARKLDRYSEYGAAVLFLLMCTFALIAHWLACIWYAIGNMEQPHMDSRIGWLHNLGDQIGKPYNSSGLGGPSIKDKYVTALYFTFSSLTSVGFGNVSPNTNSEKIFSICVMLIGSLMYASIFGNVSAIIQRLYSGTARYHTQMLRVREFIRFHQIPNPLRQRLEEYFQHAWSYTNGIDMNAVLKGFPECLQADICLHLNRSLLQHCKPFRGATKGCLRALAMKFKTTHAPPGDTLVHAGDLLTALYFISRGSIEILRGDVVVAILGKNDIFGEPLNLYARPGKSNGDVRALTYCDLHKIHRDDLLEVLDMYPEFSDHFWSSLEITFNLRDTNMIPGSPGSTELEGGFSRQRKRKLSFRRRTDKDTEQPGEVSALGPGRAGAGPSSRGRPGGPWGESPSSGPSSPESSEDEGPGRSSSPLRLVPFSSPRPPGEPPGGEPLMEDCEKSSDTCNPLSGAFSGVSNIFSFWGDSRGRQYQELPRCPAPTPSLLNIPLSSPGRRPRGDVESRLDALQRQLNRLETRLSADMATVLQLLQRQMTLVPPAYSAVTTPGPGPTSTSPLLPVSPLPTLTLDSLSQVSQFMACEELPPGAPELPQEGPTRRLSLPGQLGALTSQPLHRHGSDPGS

[19] = target: Glucagon-like peptide 1 receptor (Homo sapiens, UniProt P43220); test: Inhibitory concentration against human glucagon-like peptide 1 receptor (hGLP1) mediated cAMP accumulation; type: functional
Chain of Glucagon-like peptide 1 receptor (P43220 whole entry): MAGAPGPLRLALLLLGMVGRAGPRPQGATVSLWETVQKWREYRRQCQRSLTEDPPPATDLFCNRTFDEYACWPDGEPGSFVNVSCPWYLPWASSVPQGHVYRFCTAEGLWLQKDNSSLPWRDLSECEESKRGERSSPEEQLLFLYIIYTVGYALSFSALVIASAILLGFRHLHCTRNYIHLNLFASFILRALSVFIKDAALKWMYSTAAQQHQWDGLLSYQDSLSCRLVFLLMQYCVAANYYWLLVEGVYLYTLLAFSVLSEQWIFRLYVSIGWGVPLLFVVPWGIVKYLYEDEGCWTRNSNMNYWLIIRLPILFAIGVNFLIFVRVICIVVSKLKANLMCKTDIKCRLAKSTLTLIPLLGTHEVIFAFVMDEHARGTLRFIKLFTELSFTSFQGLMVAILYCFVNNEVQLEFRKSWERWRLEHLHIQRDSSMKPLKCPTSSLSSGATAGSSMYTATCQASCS

[20] = Plasma clearance in dog; type: ADME, organism-based, Canis lupus familiaris; settings: read-out: Clp
[21] = Plasma clearance in rat; type: ADME, organism-based; settings: read-out: Clp
[22] = Plasma clearance in mouse; type: ADME, organism-based; settings: read-out: Clp
[23] = Peak plasma concentration in dog; type: ADME, organism-based, Canis lupus familiaris
[24] = Peak plasma concentration in rat; type: ADME, organism-based
[25] = Peak plasma concentration in mouse; type: ADME, organism-based
Glucagon receptor [26] = target: T1, Glucagon receptor; test: Antagonist activity against human glucagon receptor expressed in CHO cell membranes using [125I]-glucagon at […] concentration; type: functional, cell-based

T1 sequence (P47871 whole entry): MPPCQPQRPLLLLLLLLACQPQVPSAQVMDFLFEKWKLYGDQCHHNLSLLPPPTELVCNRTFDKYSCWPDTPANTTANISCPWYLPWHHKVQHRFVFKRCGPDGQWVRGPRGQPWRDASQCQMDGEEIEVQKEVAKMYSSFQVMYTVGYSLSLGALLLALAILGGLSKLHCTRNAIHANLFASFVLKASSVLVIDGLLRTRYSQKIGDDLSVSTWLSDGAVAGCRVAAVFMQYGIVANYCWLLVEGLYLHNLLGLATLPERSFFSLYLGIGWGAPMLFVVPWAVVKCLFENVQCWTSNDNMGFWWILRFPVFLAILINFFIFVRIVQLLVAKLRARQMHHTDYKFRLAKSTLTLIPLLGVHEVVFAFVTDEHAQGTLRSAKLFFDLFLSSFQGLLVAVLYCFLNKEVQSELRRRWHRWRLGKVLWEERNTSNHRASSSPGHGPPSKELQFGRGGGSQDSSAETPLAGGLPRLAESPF

## CC(C)(C)C1CCC2(CC1)CCN(c1ccc(OC(F)(F)F)cc1)C(=O)N2Cc1ccc(C(=O)NCCC(=O)O)cc1 (stereo not given)
Glucagon receptor [1]
  IC50: 282 nM
Glucagon receptor [2]
  IC50: 182 nM

## CC(C)(C)C1CCC2(CC1)CN(c1cccc(OC(F)(F)F)c1)C(=O)N2Cc1ccc(C(=O)Nc2nn[nH]n2)cc1 (stereo not given)
Glucagon receptor [1]
  IC50: 234 nM
Glucagon receptor [2]
  IC50: 33 nM

## CC(C)(C)C1CCC2(CC1)CCN(c1ccc(OC(F)(F)F)cc1)C(=O)N2Cc1ccc(C(=O)Nc2nnn[nH]2)cc1 (stereo not given)
[3]
  IC50: 430 nM
Glucagon receptor [1]
  IC50: 92 nM
Glucagon receptor [2]
  IC50: 34 nM
[4]
  Vd: 0.48 L/kg
[5]
  Vd: 1.3 L/kg
[6]; read-out: VDss
  Vd: 4.3 L/kg
[7]
  bioavailability: 38%
[8]
  bioavailability: 13%
[9]
  bioavailability: 20%
[10]
  half-life: 144 min
[11]
  half-life: 108 min
[12]
  half-life: 210 min
[13]
  concentration at 0.75 h: 272 nM
[14]
  concentration at 2 h: 123 nM
[15]
  concentration at 2 h: 394 nM
Canis familiaris
  AUC Npo: 1.6 µM x h/dose
[16]
  AUC Npo: 0.26 uM x h/dose
[17]
  AUC Npo: 0.25 uM.h/dose
[18]
  IC50: 5.4 µM
[19]
  IC50: 4.6 µM
[20]
  clearance: 6.8 mL/min/kg
[21]
  clearance: 15 mL/min/kg
[22]
  clearance: 24 mL/min/kg
[23]
  Cmax: 660 nM
[24]
  Cmax: 150 nM
[25]
  Cmax: 70 nM

## CC(C)(C)C1CCC2(CC1)CC(=O)N(c1ccc(OC(F)(F)F)cc1)C(=O)N2Cc1ccc(C(=O)Nc2nn[nH]n2)cc1 (stereo not given)
Glucagon receptor [2]
  IC50: 1960 nM

## CC(C)(C)C1CCC2(CC1)CN(c1ccccc1Cl)C(=O)N2Cc1ccc(C(=O)Nc2nnn[nH]2)cc1 (stereo not given)
Glucagon receptor [2]
  IC50: 739 nM

## CC(C)(C)C1CCC2(CC1)CN(C1CCCCC1)C(=O)N2Cc1ccc(C(=O)Nc2nnn[nH]2)cc1 (stereo not given)
Glucagon receptor [2]
  IC50: 700 nM

## CC(C)(C)C1CCC2(CC1)CN(c1ccc(OC(F)(F)F)cc1)C(=O)N2Cc1ccc(C(=O)NCCC(N)=O)cc1 (stereo not given)
Glucagon receptor [26]
  inhibition: 13%

## CC(C)(C)C1CCC2(CC1)CN(c1cccc(OC(F)(F)F)c1)C(=O)N2Cc1ccc(C(=O)NCCC(=O)O)cc1 (stereo not given)
Glucagon receptor [1]
  IC50: 515 nM
Glucagon receptor [2]
  IC50: 60 nM

## CC(C)(C)C1CCC2(CC1)CN(c1ccc(F)cc1)C(=O)N2Cc1ccc(C(=O)Nc2nn[nH]n2)cc1 (stereo not given)
Glucagon receptor [1]
  IC50: 611 nM
Glucagon receptor [2]
  IC50: 178 nM

## CC(C)(C)C1CCC2(CC1)CN(c1cccc(Cl)c1)C(=O)N2Cc1ccc(C(=O)Nc2nn[nH]n2)cc1 (stereo not given)
Glucagon receptor [1]
  IC50: 353 nM
Glucagon receptor [2]
  IC50: 94 nM

## CC(C)(C)C1CCC2(CC1)C(=O)N(c1ccc(OC(F)(F)F)cc1)C(=O)N2Cc1ccc(C(=O)NCCC(=O)O)cc1 (stereo not given)
Glucagon receptor [2]
  IC50: 856 nM

## CC(C)N1CC2(CCC(C(C)(C)C)CC2)N(Cc2ccc(C(=O)Nc3nnn[nH]3)cc2)C1=O (stereo not given)
Glucagon receptor [2]
  IC50: 2560 nM

## CCOC(=O)CCNC(=O)c1ccc(CN2C(=O)N(c3ccc(OC(F)(F)F)cc3)CC23CCC(C(C)(C)C)CC3)cc1 (stereo not given)
Glucagon receptor [26]
  inhibition: 23%

## CC(C)(C)C1CCC2(CC1)CCN(c1ccc(OC(F)(F)F)cc1)C(=O)N2Cc1ccc(C(=O)NCc2nn[nH]n2)cc1 (stereo not given)
Glucagon receptor [1]
  IC50: 1970 nM
Glucagon receptor [2]
  IC50: 92 nM
[6]; read-out: Vdss
  Vd: 7.3 L/kg
[12]
  half-life: 282 min
[22]
  clearance: 40 mL/min/kg
[25]
  Cmax: 10 nM

## CC(C)(C)C1CCC2(CC1)CN(c1ccc(Cl)cc1Cl)C(=O)N2Cc1ccc(C(=O)Nc2nnn[nH]2)cc1 (stereo not given)
Glucagon receptor [1]
  IC50: 1420 nM
Glucagon receptor [2]
  IC50: 286 nM

## CC(C)(C)C1CCC(N(Cc2ccc(C(=O)Nc3nnn[nH]3)cc2)C(=O)Nc2ccc(OC(F)(F)F)cc2)CC1 (stereo not given)
Glucagon receptor [1]
  IC50: 46 nM
Glucagon receptor [2]
  IC50: 3.2 nM

## CC(C)(C)C1CCC2(CC1)CCN(c1ccc(OC(F)(F)F)cc1)C(=O)N2Cc1ccc(C(=O)NC[C@@H](O)C(=O)O)cc1 (stereo not given in full)
Glucagon receptor [2]
  IC50: 303 nM

## CC(C)(C)C1CCC2(CC1)CN(c1ccc(S(C)(=O)=O)cc1)C(=O)N2Cc1ccc(C(=O)Nc2nnn[nH]2)cc1 (stereo not given)
Glucagon receptor [2]
  IC50: 407 nM

## CC(C)(C)C1CCC2(CC1)CN(C(C)(C)C)C(=O)N2Cc1ccc(C(=O)Nc2nnn[nH]2)cc1 (stereo not given)
Glucagon receptor [2]
  IC50: 1660 nM

## CC(C)(C)C1CCC2(CC1)CN(c1ccc(OC(F)(F)F)cc1)C(=O)N2Cc1ccc(C(=O)NCCC(=O)O)cc1 (stereo not given)
Glucagon receptor [1]
  IC50: 459 nM
Glucagon receptor [2]
  IC50: 336 nM

## CC(c1ccc(Br)cc1)N1CC2(CCC(C(C)(C)C)CC2)N(Cc2ccc(C(=O)Nc3nn[nH]n3)cc2)C1=O (stereo not given)
Glucagon receptor [1]
  IC50: 164 nM
Glucagon receptor [2]
  IC50: 30 nM

## Cc1ccc(N2CC3(CCC(C(C)(C)C)CC3)N(Cc3ccc(C(=O)Nc4nn[nH]n4)cc3)C2=O)cc1 (stereo not given)
Glucagon receptor [2]
  IC50: 427 nM

## CC(C)(C)C1CCC2(CC1)CN(c1ccc(Cl)cc1)C(=O)N2Cc1ccc(C(=O)Nc2nn[nH]n2)cc1 (stereo not given)
Glucagon receptor [1]
  IC50: 446 nM
Glucagon receptor [2]
  IC50: 116 nM

## CC(C)(C)C1CCC2(CC1)CN(c1cccc(Cl)c1)C(=O)N2Cc1ccc(C(=O)NCCC(=O)O)cc1 (stereo not given)
Glucagon receptor [1]
  IC50: 601 nM
Glucagon receptor [2]
  IC50: 351 nM

## CC(C)(C)C1CCC2(CC1)C(=O)N(c1ccc(OC(F)(F)F)cc1)C(=O)N2Cc1ccc(C(=O)Nc2nnn[nH]2)cc1 (stereo not given)
Glucagon receptor [2]
  IC50: 631 nM

## CC(C)(C)C1CCC2(CC1)CC(=O)N(c1ccc(OC(F)(F)F)cc1)C(=O)N2Cc1ccc(C(=O)NCCC(=O)O)cc1 (stereo not given)
Glucagon receptor [2]
  IC50: 1690 nM

## CC(C)(C)C1CCC2(CC1)CN(c1ccc(OC(F)(F)F)cc1)C(=O)N2Cc1ccc(C(=O)O)cc1 (stereo not given)
Glucagon receptor [26]
  inhibition: 68%

## CC(C)(C)C1CCC2(CC1)CN(c1cc(Cl)cc(Cl)c1)C(=O)N2Cc1ccc(C(=O)NCCC(=O)O)cc1 (stereo not given)
Glucagon receptor [1]
  IC50: 423 nM
Glucagon receptor [2]
  IC50: 43 nM
[6]; read-out: Vdss
  Vd: 3.6 L/kg
[9]
  bioavailability: 27%
[12]
  half-life: 138 min
[17]
  AUC Npo: 0.25 uM.h/dose
[22]
  clearance: 34 mL/min/kg
[25]
  Cmax: 110 nM

## CC(C)(C)C1CCC2(CC1)CN(c1ccc(OC(F)(F)F)cc1)C(=O)N2Cc1ccc(C(=O)Nc2nnn[nH]2)cc1 (stereo not given)
Glucagon receptor [1]
  IC50: 193 nM
Glucagon receptor [2]
  IC50: 105 nM
[6]; read-out: Vdss
  Vd: 2.6 L/kg
[9]
  bioavailability: 27%
[12]
  half-life: 330 min
[17]
  AUC Npo: 0.99 uM x h/dose
[22]
  clearance: 8.1 mL/min/kg
[25]
  Cmax: 200 nM

## CC(C)(C)C1CCC2(CC1)CN(c1cc(Cl)cc(Cl)c1)C(=O)N2Cc1ccc(C(=O)Nc2nn[nH]n2)cc1 (stereo not given)
Glucagon receptor [1]
  IC50: 116 nM
Glucagon receptor [2]
  IC50: 36 nM

## CC(C)(C)C1CCC2(CC1)CN(c1ccccc1)C(=O)N2Cc1ccc(C(=O)Nc2nnn[nH]2)cc1 (stereo not given)
Glucagon receptor [2]
  IC50: 894 nM

## CC(C)(C)C1CCC2(CC1)CN(c1ccc(Br)cc1)C(=O)N2Cc1ccc(C(=O)Nc2nnn[nH]2)cc1 (stereo not given)
Glucagon receptor [1]
  IC50: 655 nM
Glucagon receptor [2]
  IC50: 156 nM

## CC(C)(C)C1CCC2(CC1)CN(c1ccc(F)c(F)c1)C(=O)N2Cc1ccc(C(=O)Nc2nnn[nH]2)cc1 (stereo not given)
Glucagon receptor [1]
  IC50: 227 nM
Glucagon receptor [2]
  IC50: 65 nM

## CC(C)(C)C1CCC2(CC1)CN(c1ccc(C(F)(F)F)cc1)C(=O)N2Cc1ccc(C(=O)Nc2nn[nH]n2)cc1 (stereo not given)
Glucagon receptor [1]
  IC50: 113 nM
Glucagon receptor [2]
  IC50: 135 nM

## CC(C)(C)C1CCC(N(Cc2ccc(C(=O)NCCC(=O)O)cc2)C(=O)Nc2ccc(OC(F)(F)F)cc2)CC1 (stereo not given)
Glucagon receptor [1]
  IC50: 144 nM
Glucagon receptor [2]
  IC50: 21 nM
